From PubChem
Runt-SMMHC FRET: inhibitors of human RUNX1 Runt domain binding to CBFb-SMMHC. Q01196+Q13951. Cerulean-Runt/Venus-CBFb-SMMHC FRET ratio 530/480, 1 h. inhibition, % at 20 µM. 220,000 compounds, 0.74% hits. AID 1434;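 active = mean inhibition across duplicate retests at 20 µM reaching about 50%, limit read from the data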;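 note: 0% = DMSO wells and 100% = wells with excess untagged CBFb-SMMHC; inhibitors lower the FRET ratio by blocking Runt binding to CBFb-SMMHC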
CaV13 FRET inh: Disruptors of the CACNA1D IQ motif to Ca2+-dependent inactivation inhibitor domain association, primary screening, Förster resonance energy transfer in intact living …. HEK cells, CFP/YFP FRET ICDI-IQ, plate reader, 10 min; percent FRET-ratio fall versus neutral wells. inhibition, % at 12.3 µM. 340,000 compounds, 0.098% hits;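 active = mean replicate inhibition of at least 30% and at least 1% of replicates passing that level; inconclusive = only one of the two criteria is met; inactive = neither criterion is met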;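 note: 0% = median of the neutral control wells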
RanGTP-Imp inh: disruptors of Ran-importin-beta complex formation – biochemical, FRET, CFP-Ran, YFP-importin-beta, homogeneous, primary screen; AID 2216; inhibition, % (test concentration not listed); cell-free CFP-Ran/YFP-importin-beta FRET ratio; 300,000 compounds, 1.1% hits;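 active = more than half of the replicate wells show a fall in the fluorescence ratio signal beyond about 16%, limit read from the data, passing the limit was not always enough; inconclusive = exactly half of the replicate wells pass the set limit; inactive = fewer than half of replicates pass the limit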;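 note: 0% = DMSO wells and 100% = Ran loaded with GDP instead of GTP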
Runt-CBFb FRET: blocks binding of human RUNX1 Runt domain to CBFb; Q01196+Q13951; Cerulean-Runt/Venus-CBFb FRET ratio 530/480, 1 h; inhibition, % at 20 µM; 220,000 compounds, 0.46% hits; AID 1496;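 active = inhibition over about 50% at 20 µM in the single-dose screen, limit read from the data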;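 note: 0% = DMSO wells and 100% = excess unlabeled CBFb competitor control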
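test system = Cerulean-Runt domain fusion protein, energy donor | probe or stimulus = Venus-CBFb binding partner, 100 nM | incubation = two 1 h room-temperature incubations shielded from light | detection = fluorescence energy transfer, 422 nm excitation, 530/480 nm emission | measure = loss of energy transfer signal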
Hck Nef HTS: human Hck-Nef kinase inhibition; P08631; Recombinant Hck-YEEI plus Nef, Z-Lyte FRET kinase assay; inhibition, % at 20 µM; 220,000 compounds, 0.68% hits;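 active = Hck-Nef kinase inhibition above about 50%, limit read from the data; inactive = inhibition below that limit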;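 note: 0% = DMSO with Hck plus Nef and 100% = Hck alone without Nef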
Target sequence (P08631 whole entry, looked up): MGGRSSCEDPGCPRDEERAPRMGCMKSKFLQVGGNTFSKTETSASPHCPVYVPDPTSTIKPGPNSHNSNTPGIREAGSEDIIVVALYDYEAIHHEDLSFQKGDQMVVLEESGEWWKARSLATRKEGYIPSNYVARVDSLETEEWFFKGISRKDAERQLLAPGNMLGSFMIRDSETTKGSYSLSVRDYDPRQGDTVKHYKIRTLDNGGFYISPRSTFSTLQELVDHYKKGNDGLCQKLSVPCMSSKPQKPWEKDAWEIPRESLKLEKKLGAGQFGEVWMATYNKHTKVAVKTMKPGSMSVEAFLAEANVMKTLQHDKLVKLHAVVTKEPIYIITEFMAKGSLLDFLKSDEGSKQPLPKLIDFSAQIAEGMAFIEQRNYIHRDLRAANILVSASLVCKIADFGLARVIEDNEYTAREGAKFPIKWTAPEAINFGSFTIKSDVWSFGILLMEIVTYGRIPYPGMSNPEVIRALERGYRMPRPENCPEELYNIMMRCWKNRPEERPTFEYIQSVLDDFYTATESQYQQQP
YIC FRET counter: counter-screen for RanGTP-importin-beta inhibitors: YIC FRET probe; 1,000 compounds, 40% hits; Purified YIC probe, intramolecular FRET ratio YFP/CFP; IC50, µM; AID 435026; shares compounds with RanGTP-Imp inh;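 active = fitted half-maximal inhibitory concentration no more than tenfold above the top dose tested; inconclusive = flat fit with 30 to 70% activity, or poor fit; inactive = half-maximal concentration beyond tenfold above the top dose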
* hit, by the source's call; u = inconclusive; x = no result shown; + = active, no number. The list is not random: actives were taken first. Their share in the collection is about 1.5%.

SMILES | Runt-SMMHC FRET | CaV13 FRET inh | RanGTP-Imp inh | Runt-CBFb FRET | Hck Nef HTS | YIC FRET counter
CCOC(=O)c1ccc(NC(=O)CSc2nnc(C3CCCCC3)n2C)cc1 | -4 | -4 | 16* | -1 | 16 | >50
O=C(c1cc(COc2ccc(F)cc2Cl)on1)N1CCCC(c2ccccc2)C1 (centres undefined) | 2 | 2 | 18* | -3 | 26 | >50
O=C(NC1CCC(=O)N(CCOc2ccccc2)CC1)OCc1ccccc1 (centres undefined) | x | -8 | 0 | x | x | x
CCN(C(=O)CN1C(=O)S/C(=C\C=C\c2ccccc2)C1=O)C1CCS(=O)(=O)C1 (centres undefined) | x | -7 | 0 | x | x | x
O=S(=O)(Nc1nc2ccccc2nc1-[n+]1cccc(N=C([O-])c2ccccc2Cl)c1)c1ccccc1 | 75* | x | 24* | 48 | 11 | 6.7*
COc1ccc(C(=O)NC(C)CCc2ccccc2)c(O)c1 (centres undefined) | x | -19 | 7 | x | x | x
CCN(CC)CCNc1cc(C)c(C#N)c2nc3ccccc3n12 | x | -20 | 11 | x | x | x
CCCCCCCCNC1=CC(=O)CC(C)(C)C1 | 1 | -4 | 1 | -4 | 1 | x
CCOc1ccccc1CNC(=O)c1ccc2c(c1)N(CC)CCS2 | x | -6 | -1 | x | x | x
CC1Sc2ccc(S(=O)(=O)CCC(=O)Nc3ccccn3)cc2NC1=O (centres undefined) | x | -3 | -1 | x | x | x
CCOC(=O)C1(CCc2ccccc2)CCN(Cc2ccccn2)CC1 | 0 | -2 | 17* | 2 | -1 | >50
Cc1ccc(S(=O)(=O)N(C)c2ccc(C(=O)N(CC(C)C)C3CCS(=O)(=O)C3)cc2)cc1 (centres undefined) | x | -6 | 0 | x | x | x
COc1ccc(S(=O)(=O)N(C)C)cc1NC(=O)CCNC(=O)c1ccccc1OC | x | -20 | u | x | x | x
CC1=CC(c2ccc(Cl)cc2)n2nc(NC(=O)CCCC(=O)O)nc2N1 (centres undefined) | x | -2 | u | x | x | x
Cc1ccc(OCCCCN2CCc3ccccc3C2)cc1 | x | -20 | 1 | x | x | x
COc1ccc2nc(C)c3cc(C)oc3c2c1 | 0 | x | x | 2 | 0 | x
Cc1ccc2cc(CN(CC3CCCO3)C(=S)Nc3ccccc3)c(=O)[nH]c2c1C (centres undefined) | 1 | -3 | 18* | 0 | 1 | >50
CC(C)CCN(CCC(C)C)CC(O)Cn1c2ccccc2c(=O)c2ccccc21 (centres undefined) | 82* | + | 57* | 107* | 117* | 3.7*
Cc1ccc(-c2nc(N)c3c(-c4ccc(C)cc4)nn(C(C)(C)C)c3n2)cc1 | -1 | x | 1 | 1 | 0 | x
O=C(COC(=O)CSCC(=O)N1CCCCC1)Nc1ccc(Cl)cc1 | 4 | x | 28* | -2 | 2 | >50
CNC(=O)[C@@H]1CCC(=O)N1 | x | -9 | x | x | x | x
Cn1nc(C(C)(C)C)cc1NC(=O)C1(C)CCN1C(=O)CC(c1ccccc1)c1ccccc1 (centres undefined) | x | -11 | x | x | x | x
COc1ccccc1C#Cc1ccc2c(=O)c3ccccc3n(C)c2c1 | x | -5 | 40* | x | x | 0.72*
COc1ccc(-c2c(C)c3ccc(O)cc3oc2=O)cc1 | x | -5 | 19* | x | x | 22*
Cc1ccc(C)c(S(=O)(=O)N2CCCC2CNC(=O)C(=O)NCc2ccccn2)c1 (centres undefined) | x | -1 | 5 | x | x | x
SMILES | Runt-SMMHC FRET | CaV13 FRET inh | RanGTP-Imp inh | Runt-CBFb FRET | Hck Nef HTS | YIC FRET counter
Cc1ccc(S(=O)(=O)N2CCOCC2)cc1C(=O)Nc1ccc2c(c1)OCCO2 | x | -2 | x | x | x | x
O=C(Cn1c(=O)c2cccn2c2cccnc21)NCCCN1CCN(c2ccc(F)cc2)CC1 | x | -2 | 32* | x | x | >50
O=C(Nc1nc(-c2ccccc2)nc2ccccc12)c1ccc(F)cc1 | 11 | 3 | x | 3 | 22 | x
COc1c(OC2OC(C(=O)O)C(O)C(O)C2O)cc(O)c2c(=O)cc(-c3ccccc3)oc12 (centres undefined) | 12 | -6 | 4 | 13 | 20 | x
COc1ccc(NS(=O)(=O)c2cccc(C(=O)N/N=C(\C)c3ccncc3)c2)cc1 | 30 | -5 | -5 | 0 | 6 | x
Fc1ccccc1N1CCN(c2nc3ccccc3n3nnnc23)CC1 | 22 | -6 | 17* | 13 | -1 | 27*
Nc1nc(N2CCOCC2)nc(N(c2ccccc2)c2ccccc2)n1 | 1 | -6 | 21* | 2 | 3 | >50
Cc1onc(-c2ccccc2)c1C(=O)Nc1cccc2nsnc12 | 25 | -5 | 22* | 10 | 7 | 37*
O=C(Nc1ccc(C(=O)N2CCCC2)cc1)C1CCC1 | x | -3 | x | x | x | x
C=CCn1c(=O)c(C(=O)Nc2ccc(C)cc2)c(O)c2ccccc21 | x | -20 | 28* | x | x | >50
CCCCN(C(=O)Cc1ccc2c(c1)OCCO2)c1c(N)n(CCC)c(=O)[nH]c1=O | x | -4 | x | x | x | x
Cc1sc2ncn(CC(=O)NCCCC(=O)N3CCC(C)CC3)c(=O)c2c1C | x | 1 | 1 | x | x | x
COc1cc(C)ccc1OCc1cc(C(=O)N(Cc2c(C)nn(C)c2C)C2CC2)no1 | x | -2 | 5 | x | x | x
CCc1cc(-c2n[nH]c(C)c2-c2ccccc2Cl)c(O)cc1OC | x | -3 | -1 | x | x | x
CCNC(=O)/C(C#N)=C/c1c(N(Cc2ccccc2)Cc2ccccc2)nc2ccccn2c1=O | 22 | -2 | 4 | 8 | 3 | x
N#C/C(=C\c1c[nH]c2ccccc12)C(=O)NC1CC1 | x | -4 | 4 | x | x | x
Cc1ccc(Nc2nc(N)[nH]c(=O)c2N=O)cc1 | 41 | -19 | 29* | 2 | 7 | 19*
CN1CCCN(C(=O)Cc2c(Cl)cccc2Cl)c2nc3ccccc3nc21 | 54* | -4 | 22* | 48 | 8 | 28*
O=C(c1ccccc1)c1cc2ccc(O)cc2oc1=O | 174* | -5 | 27* | x | 69* | 18*
Cc1sc2ncn(CC(=O)NCCCC(=O)N3CCN(Cc4ccc5c(c4)OCO5)CC3)c(=O)c2c1C | 0 | -1 | 28* | -1 | -12 | >50
O=C(Cc1cc(=O)oc2cc(O)ccc12)N[C@@H](Cc1c[nH]c2ccccc12)C(=O)O | x | -2 | 21* | x | x | >50
CC1(C)CC(=O)C=C(Nc2ccccc2F)C1 | 0 | -2 | 25* | 1 | 1 | >50
CCOC(=O)CNc1ncc([N+](=O)[O-])cc1C#N | -1 | -8 | 20* | 2 | 0 | >50
COc1cccc2c(=O)c3ccoc3n(C)c12 | -2 | x | 2 | 0 | 20 | x
O=Cc1ccc(N2Cc3ccccc3C2)cc1 | x | 13 | 18* | x | x | >50
Cc1snc2sc(C(=O)c3ccc(Br)cc3)c(N)c12 | -22 | -5 | -1 | 30 | -2 | x
